Source: PubChem (several laboratories)
The sample as a whole holds a higher share of hits than the screen did.
Hep lipid drop = modulators of hepatic lipid droplet formation; AML12 mouse hepatocytes, oleate lipid droplets, BODIPY imaging; 240,000 tested, 0.4% active; inhibition, % at 6.5 µM;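 active = lipid droplet intensity inhibited by at least 50%, with more than 500 cells counted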
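Assay system: AML12 mouse liver cells | Compound dosing: One dose, 6.5 µM compound | Read-out basis: Droplet intensity reduction, % inhibition | Measured by: Fluorescence imaging, 20x objective, two fields per well | Schedule: Overnight treatment with compound plus oleate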
MPTP block = blocks calcium-induced mitochondrial swelling; isolated mouse mitochondria, Ca2+ swelling absorbance, 30 min; 360,000 tested, 1.4% active; inhibition, % at 10 µM;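 active = inhibition of 50% or more, scaled per plate between neutral and stimulator controls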;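 note: 0% = DMSO wells given calcium and 100% = 1 mM EGTA wells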
T cruzi repl = T. cruzi replication inhibition. T. cruzi beta-gal in NIH3T3, luminescence, 90 h. 300,000 tested, 1.4% active. inhibition, % (no concentration beside the values);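 active = mean inhibition across valid replicates above about 55%, limit read from the data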;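 note: signal also drops with host cell toxicity which is not excluded here; 0% = plate median of DMSO wells and 100% = zero luminescence signal; higher percent means less beta-gal luminescence so fewer parasites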
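Incubation – ≥90 h infection period, 3 h prior cell attachment · System – NIH/3T3 fibroblasts plus reporter T. cruzi · Doses – compound pinned at 50 nL/well, DMSO · Read-out basis – percent inhibition of parasite-derived β-gal signal · Signal – luminescent β-galactosidase signal after 60 min lysis · Also added – 5000 T. cruzi trypomastigotes/well · Medium – Low-serum DMEM with 2% FBS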
Redox H2O2 prof = compounds producing H2O2 with reducing agent – biochemical, NIH compound library profiling, artefact control for MLSCN library redox annotation, primary screen; DTT-dependent redox cycling H2O2, phenol red/HRP absorbance; 100% = 100 µM peroxide control, 0% = buffer; activation, % at 10 µM; 200,000 tested, 0.03% active; AID 878;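 active = activation of at least 50% relative to the plate's high and low controls in the primary single-dose screen; inactive = activation below 50%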;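 note: compound incubated with DTT at 0.8 mM final as the reducing agent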
L major viab = Leishmania major promastigote growth inhibition | Leishmania major promastigotes, resazurin fluorescence viability | inhibition, % at 10 µM | 200,000 tested, 9% active | AID 1063; in the data active = inhibition above about 50%;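 note: promastigotes grown with compound for 44 hours at 28 °C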
Rh123 counter = mitochondrial membrane potential, counter-screen; isolated mitochondria, Rhodamine 123 fluorescence; inhibition, % at 10 µM; 5,000 tested, 78% active; shares compounds with MPTP block; in the data active = inhibition above about 22%;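 note: 0% = DMSO vehicle and 100% = positive control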
* hit, by the source's call; nt = not tested or not shown.

SMILES	Hep lipid drop	MPTP block	T cruzi repl	Redox H2O2 prof	L major viab	Rh123 counter
O=C(NCC1CCCN(C(=O)NCc2ccccc2)C1)c1ccc2c(c1)OCO2 (stereo not drawn)	-8.9	-4.6	-9.4	-0.2	-3.7	nt
CCOC(=O)c1cnn(-c2sc(C(=O)OCC)c(C)c2C(=O)OCC)c1N	nt	88.0*	-9.6	0.0	-8.1	73.6*
COc1cccc(NC(=O)[C@H](C)NC(=O)C2CCN(S(=O)(=O)c3ccc(C)cc3)CC2)c1	18.0	0.4	-6.4	nt	nt	nt
COc1ccc(Cl)cc1N(C(=O)Nc1cccc(Cl)c1)C1=NCC(C)S1 (stereo not drawn)	-2.3	92.0*	-10.2	2.5	9.7	88.8*
O=C(c1cccc(S(=O)(=O)N2CCc3ccccc32)c1)N1CCN(c2ccccc2)CC1	nt	-0.7	nt	nt	nt	nt
O=C(CSc1ccc(Cl)cc1)Nc1cccc(-c2nnc(-c3ccco3)o2)c1	0.5	69.9*	23.3	0.0	45.1	59.0*
CCCC(=O)NCc1nc2ccccc2n1CC(=O)c1ccccc1	-1.1	0.3	-6.6	nt	nt	nt
CCOC(=O)C1CCCN(S(=O)(=O)c2ccc(S(=O)(=O)N3CCCC3)cc2)C1 (stereo not drawn)	nt	61.5*	8.1	nt	nt	73.6*
COc1ccc(NC(=S)Nc2cccc(C(F)(F)F)c2)c(C)c1	-1.5	78.2*	-23.8	1.1	11.3	104.0*
CCN(C[C@H]1N[C@@](Cc2ccccc2)(C(=O)OC)[C@H]2C(=O)N(Cc3ccccc3)C(=O)[C@@H]12)C(=O)Nc1ccc(C(F)(F)F)cc1	nt	79.5*	nt	nt	nt	104.7*
CC(C)(C)c1ccc(S(=O)(=O)N2CCC(O)(c3ccc(Cl)cc3)CC2)cc1	0.3	84.1*	30.0	nt	nt	91.9*
C/C=C(\C)CN1CCC(n2nccc2NC(=O)c2ccc3c(c2)OCO3)CC1	11.8	-0.1	35.7	nt	nt	nt
CCCCC(CC)CNC(=O)CN1C(=O)NC2(CCc3ccccc32)C1=O (stereo not drawn)	34.1	0.9	-17.5	nt	nt	nt
CSC1=NSC2=NC(=O)/C(=C\c3coc4ccccc4c3=O)C(=N)N12	-5.3	95.1*	nt	-0.1	-15.7	89.6*
CCOC(=O)c1c(NC(=O)CSc2nnc(C)c(=O)[nH]2)sc(C)c1-c1ccc(C)cc1	-1.3	70.0*	2.6	nt	nt	61.7*
Cc1ccc(NC(=O)c2cc(S(=O)(=O)NCCC3=CCCCC3)ccc2F)cc1F	0.2	82.7*	11.6	0.2	2.7	78.3*
COc1cccc(NC(=S)N2CCN(Cc3ccccc3)CC2)c1	-44.3	-0.8	-4.7	0.0	11.2	nt
Cc1ccc(COC(=O)c2nn(C)c(=O)c3ccccc23)cc1	-1.3	55.4*	-5.9	-0.2	-8.7	33.6*
CCC(O)C1CCN(C(=O)c2cc(COc3ccc4ncccc4c3)on2)CC1 (stereo not drawn)	-7.2	91.9*	-21.2	-1.2	22.7	102.2*
O=C(NCc1ccccc1)c1cc(C2CCCCN2C(=O)OCCF)on1 (stereo not drawn)	nt	2.0	nt	nt	nt	nt
O=C(Nc1ccc(Cl)c([N+](=O)[O-])c1)ONC1=NCCCCC1	-19.4	81.5*	-10.7	0.2	5.2	90.8*
CC1=CC(C)(C)[N+](C)(C)c2ccccc21	5.1	0.1	-0.6	-0.2	-5.5	nt
CCOc1ccc(C(C(=O)NCC2CCCO2)N(Cc2cccs2)C(=O)c2snc(C(N)=O)c2N)cc1 (stereo not drawn)	5.0	-1.4	4.9	nt	nt	nt
COc1cccc(NC(=S)NC2CC(C)CC(C)(C)C2)c1 (stereo not drawn)	nt	64.4*	nt	nt	nt	93.1*
O=C(OC1CCCCC1=O)c1cc(Cl)ccc1[N+](=O)[O-] (stereo not drawn)	1.1	-1.7	-35.1	-2.2	7.0	nt
CN1c2ccccc2C(C)(C)C12CC(c1ccc(S(=O)(=O)N3CCCCC3)cc1)=NO2 (stereo not drawn)	-6.5	4.1	3.5	0.5	44.0	nt
Cc1ccccc1NC(=O)/C=C/c1cccs1	-0.1	6.9	-24.5	-1.2	-4.9	nt
Cc1ccc(Nc2c([N+](=O)[O-])ccc3nonc23)cc1C	-7.3	0.0	13.6	nt	nt	nt
COc1ccc(CSCCNC(=S)Nc2ccccc2)cc1Cl	-8.8	78.5*	-5.0	-1.2	11.0	90.1*
